KCNK3 block = human KCNK3 channel inhibition, primary screen | B-score at 10 µM | CHO-KCNK3 thallium flux, FluxOR fluorescence; stronger effect = lower value | actives 0.84% (n = 340,000) | O14649 | AID 602410;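 active means B-score under library mean minus 4 SD, starting fluorescence ratio at most library mean plus 5 SD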;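 further: more negative B-score means stronger inhibition of thallium flux through KCNK3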
hERG rescue = hERG (human) protection from proarrhythmic block | actives 0.51% (n = 310,000) | CHO-hERG, FluxOR thallium flux, dofetilide IC70 present | Q12809 | activation (rescue from dofetilide block), less the hit threshold, % at 10 µM | AID 1511;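 active means activation above the mean of controls blocked by dofetilide plus 5 SD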;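 further: thallium influx through hERG after potassium depolarization seen as dye fluorescence rise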
KCNK9 block = inhibitors of human KCNK9 two-pore domain potassium channel. B-score at 10 µM. HEK293 KCNK9, FluxOR thallium flux fluorescence; stronger effect = lower value. Q9NPC2. actives 1.2% (n = 310,000);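 active means ratio B-score over 3 SD below the library mean, with starting fluorescence within 5 SD of its mean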;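 further: negative B-score means less thallium flux so channel inhibition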
KCNQ1 pot = human KCNQ1 channel potentiation or activation; CHO-K1 KCNQ1, thallium flux FluxOR fluorescence; stronger effect = higher value; P51787; AID 2648; actives 0.35% (n = 310,000); B-score at 10 µM;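 active means fluorescence ratio B-score, a plate-corrected score, at least three library SD, with initial intensity B-score within 5 SD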
Target sequence (P51787 whole entry, looked up): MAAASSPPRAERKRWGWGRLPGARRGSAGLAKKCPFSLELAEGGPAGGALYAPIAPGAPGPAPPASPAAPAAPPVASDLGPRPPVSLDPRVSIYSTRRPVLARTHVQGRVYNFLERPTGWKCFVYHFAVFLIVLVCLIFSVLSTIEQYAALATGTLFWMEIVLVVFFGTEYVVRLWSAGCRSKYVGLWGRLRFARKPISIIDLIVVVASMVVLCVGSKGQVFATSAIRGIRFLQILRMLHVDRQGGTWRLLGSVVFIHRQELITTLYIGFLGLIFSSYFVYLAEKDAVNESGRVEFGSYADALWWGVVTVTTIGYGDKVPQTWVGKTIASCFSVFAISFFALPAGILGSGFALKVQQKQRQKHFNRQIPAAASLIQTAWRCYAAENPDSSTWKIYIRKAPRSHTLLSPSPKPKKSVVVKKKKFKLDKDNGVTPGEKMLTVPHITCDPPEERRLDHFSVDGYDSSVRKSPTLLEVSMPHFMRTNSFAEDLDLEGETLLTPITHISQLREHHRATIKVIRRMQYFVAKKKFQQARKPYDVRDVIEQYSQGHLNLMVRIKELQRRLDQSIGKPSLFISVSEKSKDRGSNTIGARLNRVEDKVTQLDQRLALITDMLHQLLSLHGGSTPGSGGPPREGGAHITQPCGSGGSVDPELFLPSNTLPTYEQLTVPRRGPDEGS
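System: CHO-K1 cells stably expressing KCNQ1 / Medium: assay buffer for compound exposure, DMSO matched across wells / Reagent: thallium- and potassium-containing depolarizing buffer / Compound: one concentration, matched DMSO / Incubation: 20 min compound pretreatment at room temperature / Measured by: kinetic FluxOR fluorescence, 10 s baseline plus 110 s post-stimulus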
KCNQ1 block = inhibitors of human KCNQ1 potassium channel; actives 1.3% (n = 310,000); CHO-K1 KCNQ1, FluxOR thallium flux fluorescence; stronger effect = higher value; B-score at 10 µM;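 active means compounds whose thallium flux B-score, printed positive for inhibition, exceeds three library SD while starting fluorescence stays within three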;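 further: channel opened by potassium depolarization with thallium stimulus after 20 min compound exposure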
Kir21 inh = Kir2.1 (mouse) channel inhibition; HEK293-Kir2.1, FluxOR thallium flux fluorescence; stronger effect = lower value; B-score at 10 µM; actives 0.85% (n = 310,000); AID 1672;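 active means fluorescence ratio B-score at or below minus 3 SD of library scores, with starting-brightness B-score within 2 SD, cut at about -4.2 in these data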;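 further: channel flux triggered by added potassium and thallium sulfate stimulus; B-score of peak minus minimum fluorescence over baseline after thallium stimulus; more negative B-score means stronger Kir2.1 block with less thallium influx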
Hits are given with their value; – = inactive; · = not tested or not shown; ! = repeats disagree. An excerpt weighted towards active compounds, which were near 3.7% of everything screened.

SMILES	KCNK3 block	hERG rescue	KCNK9 block	KCNQ1 pot	KCNQ1 block	Kir21 inh
C/C(N)=C(/C#N)C(=O)COC(=O)c1ccccc1C(=O)c1ccc(C)cc1	–	–	–	–	–	-5.1
CCC(C)c1ccccc1NC(=O)c1[nH]c(C)c(C(C)=O)c1C (stereo unspecified)	–	5.8	–	–	–	–
CC(C(=O)NC1CCCc2ccccc21)N1C(=O)C2CCCCC2C1=O (stereo unspecified)	–	·	·	·	·	·
COc1ccc(-c2csc(NC(=O)C3=NN(c4ccccc4)C(=O)CC3)n2)cc1	–	–	–	105	–	–
COC(=O)c1sccc1NC(=O)c1c(Cl)cccc1Cl	–	4.7	–	–	–	–
COc1ccccc1C(CCN(Cc1ccccc1)C(C)=O)c1ccco1 (stereo unspecified)	–	–	–	–	–	-5.3
COc1ccc(CNc2ncc(-c3cccc([N+](=O)[O-])c3)n2C)c(OC)c1OC	–	–	–	–	–	–
CCCCC(CC)C(=O)Nc1ccc(Nc2ccccc2)cc1 (stereo unspecified)	–	–	-6.72	–	–	–
CCN1CCN(CCCNC(=O)CCC(=O)N2CC(C)Oc3ccc(C)cc32)CC1 (stereo unspecified)	–	–	–	–	–	–
O=C1NC[C@H](Cc2ccccc2)N(C[C@H]2CCCN2C[C@H](Cc2ccccc2)N2C[C@H](Cc3ccccc3)N(CC3CCCCCC3)C(=O)C2=O)C1=O	-9	·	·	·	·	·
Cn1c(=O)c2c(ncn2CCC(=O)N/N=C/c2ccccc2)n(C)c1=O	–	–	–	–	–	–
Cc1cc(C)c(S(=O)(=O)c2ccccc2C)c(N(C)C)n1	–	–	–	–	–	–
C/C=C/c1ccc(OCC(O)CNCCc2ccc(OC)cc2)c(OC)c1 (stereo unspecified)	–	–	–	–	–	-6
COc1ccc(NC(=O)CSc2c3c(nc4ccccc24)CCC3)c(OC)c1	–	–	–	–	–	-10
O=C(NCCCN1CCCC1=O)Nc1ccc(F)c(Cl)c1	–	–	–	–	6	–
O=S(=O)(CCN1CCN(c2ccccc2O)CC1)c1cc(Cl)ccc1Cl	–	·	·	·	·	·
CN(C(=O)CSc1ncnc2sc(-c3ccccc3)cc12)C1CCS(=O)(=O)C1 (stereo unspecified)	–	49	–	77	–	–
Cc1ccc2cc(/C=C3\N=C(c4ccccc4)OC3=O)c(N3CCOCC3)nc2c1	·	–	–	–	8	–
COc1cccc(C(=O)Nc2ccc(-c3nc4ccccc4o3)c(O)c2)c1	–	–	–	–	–	–
CCOc1ccc(CN(C)CC(O)COC(c2ccc(OC)cc2)c2ccc(OC)cc2)cc1 (stereo unspecified)	–	–	–	–	–	-7.7
O=C(Nc1ccccc1)/C(=C/c1ccccc1)c1ccccc1	–	–	-6.99	–	–	–
N#CC1=C(N)NC(SCc2ccccc2)=C(C#N)C12CCCCC2	–	–	–	–	–	–
CCn1cc(/C=C(\NC(=O)c2ccccc2OC)C(=O)NCCCN2CCOCC2)c2ccccc21	–	–	–	–	–	–
Cc1cccc(CCNS(=O)(=O)c2ccc3c(c2)NC(=O)CS3)c1	–	–	–	–	–	–
COc1ccc(C(=O)NCCc2nnc(SCc3nc4ccccc4c(=O)[nH]3)n2C)cc1	–	–	–	–	–	–
SMILES	KCNK3 block	hERG rescue	KCNK9 block	KCNQ1 pot	KCNQ1 block	Kir21 inh
CCN(CC)CCNC(=O)CCc1c(C)nc2c(c(C)nn2-c2ccc(C)cc2)c1C	–	–	–	–	–	-4.5
COc1cccc(NC(=O)COc2ccc(C(=S)N3CCN(C)CC3)cc2OC)c1	–	–	–	–	–	–
O=C(NN=C1CCCC1)c1[nH]c2ccc(Cl)cc2c1-c1ccccc1	–	–	–	–	6	–
O=C(CSc1nnnn1-c1cccc(F)c1)NC1CCCCC1	–	·	·	·	·	·
CCc1cccc(NC(=O)C2CCN(c3ncnc4sc(C)c(C)c34)CC2)c1	-11	·	·	·	·	·
O=C(N/N=C1/C(=O)c2cccc3cccc1c23)c1ccc(Cl)cc1	–	53	–	41	–	–
CCCCC(CC)CNC(=O)C1C2C=CC(C2)C1C(=O)O (stereo unspecified)	–	–	–	–	–	–
CCOC(=O)C1CCN(Cc2cccc(Oc3ccccc3)c2)CC1	–	–	–	–	–	-6.1
CCNc1nc(NC(C)C)nc(N(C#N)CCOc2ccc(Cl)cc2Cl)n1	-11	–	-7.5	–	–	–
CCCCn1c(N)c(N(CCOC)C(=O)CCc2ccc(OC)cc2)c(=O)[nH]c1=O	–	–	–	–	–	–
Cn1c(=O)c2c(ncn2CC(=O)N/N=C/C(Cl)=C/c2ccccc2)n(C)c1=O	–	–	–	11	–	–
COC(=O)c1cnn2c(C(F)(F)F)cc(-c3ccccc3)nc12	–	5.2	–	–	–	–
CN(C(=O)c1cccc(NC(=O)Cc2ccc(NC(=O)C3CCN(C(=O)CCc4ccccc4)CC3)cc2)c1)C1CCCCC1	–	·	·	·	·	·
N#CC1(NC(=O)CSc2nnc(Nc3ccccc3F)s2)CCCC1	–	·	·	·	·	·
COc1ccc(C2CC(c3ccccc3)=NN2c2ccc(C(N)=O)cc2)cc1 (stereo unspecified)	–	–	–	–	10	–
Cn1cnc([N+](=O)[O-])c1Sc1nc(N)nc2c1ncn2C1CC(O)C(CO)O1 (stereo unspecified)	–	·	·	·	·	·
CC1CCN(CCCNC(=O)c2ccc(Cn3c(=S)[nH]c4ccc(Br)cc4c3=O)cc2)CC1	·	–	–	–	8	–
O=C(NC(=S)NCCc1ccccc1)c1ccco1	–	–	–	–	–	–
NS(=O)(=O)c1ccc(N2N=C(c3ccccc3)CC2c2ccc(F)cc2)cc1 (stereo unspecified)	–	–	-7.74	–	6	–
O=C(Nc1nccs1)c1c(O)c2cccc3c2n(c1=O)CCC3	·	–	–	–	6	–
CN1CCN(C2=Cc3ccccc3Sc3cc(F)c(F)cc32)CC1	–	–	–	–	–	-4.41
O=C(c1ccc2c(c1)OCO2)C1CCCN(Cc2cn[nH]c2-c2cccc(F)c2)C1 (stereo unspecified)	–	–	–	–	–	–
Cc1ccc(-n2cccc2/C=C2/C(=N)N3C(=NC2=O)SN=C3S(C)(=O)=O)cc1	–	–	–	–	10	–
CC(Oc1ccc(Br)cc1)C(=O)Nc1ccc(S(=O)(=O)N(C)C2CCN(C)CC2)cc1 (stereo unspecified)	–	–	–	10	–	–
COc1ccc(CC(=O)Nc2ccccc2N2CCCC2)cc1	–	–	–	–	–	-6.3
O=C(c1ccco1)N1CCc2[nH]nc(-c3ccc(Cl)cc3)c2C1	–	–	–	–	–	–
CCOC(=O)CSc1nc2ccccc2c(=O)n1CC	–	–	–	–	–	–
CCOC(=O)c1ccc(NC(=O)Cn2nnc(-c3ccccc3)n2)cc1	–	14	–	–	–	–
CN(C)CC/C=C1/c2ccccc2Sc2c(O)cc(Cl)cc21	–	–	–	–	–	–
